Source: ChEMBL document CHEMBL1128317, “Phenoxypropylamines: a new series of squalene synthase inhibitors” (J Med Chem, 1995)

Biological target: T1, Squalene synthase (Rattus norvegicus, UniProt Q02769)
T1 sequence (Q02769 whole entry): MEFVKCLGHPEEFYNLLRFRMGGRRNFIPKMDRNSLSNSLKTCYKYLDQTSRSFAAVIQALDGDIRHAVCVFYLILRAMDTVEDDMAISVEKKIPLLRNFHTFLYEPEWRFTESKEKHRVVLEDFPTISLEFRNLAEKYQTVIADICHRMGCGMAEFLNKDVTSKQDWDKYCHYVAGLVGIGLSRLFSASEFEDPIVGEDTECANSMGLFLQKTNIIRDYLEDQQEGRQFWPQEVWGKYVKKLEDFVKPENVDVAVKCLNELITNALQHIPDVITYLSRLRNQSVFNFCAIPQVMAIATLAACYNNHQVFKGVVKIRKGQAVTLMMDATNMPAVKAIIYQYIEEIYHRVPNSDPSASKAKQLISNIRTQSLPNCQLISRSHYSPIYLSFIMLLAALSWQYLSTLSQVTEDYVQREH
Test: Inhibition of rat microsomal squalene synthase
Method in brief: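 Rat liver microsomal protein (20 μg) incubated at 37 °C in 50 mM potassium phosphate with 4.95 mM MgCl2, 9.9 mM KF and 0.9 mM NADPH. 1-[3H]farnesyl pyrophosphate was added to 20 μM final, and the reaction was stopped after 15 min with 4% KOH. Labeled squalene was isolated on a C18 column. IC50 was derived from % inhibition versus controls (duplicates per concentration, 6–8 controls).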

Row | SMILES | IC50 [nM]
1 | C=CCc1cc(-c2ccccc2)ccc1OCCCNC(C)C | 0.004
2 | C=CCc1cc(C(=O)CCC)ccc1OCC(O)CNC(C)C (stereo not given) | 4.5
3 | CCCCOc1ccc(OCCCNC(C)C)cc1 | 56
4 | C=CCc1cc(OCCCC)ccc1OCCCNC(C)C | 0.6
5 | CC(C)NCCCOc1ccc(-c2cccnc2)cc1 | > 2500
6 | C=CCc1cc(NC(C)=O)ccc1OCCCNC(C)C | 65
7 | C=CCc1cc(C(=O)OCC)ccc1OCCCNC(C)C | 0.05
8 | CCC(=O)Nc1ccc(OCC(O)CNC(C)C)c(Cc2ccccc2)c1 (stereo not given) | 900
9 | CC(C)NCCCOc1cccc(-c2ccccc2)c1 | 600
10 | CCC(=O)Oc1ccc(OCCCNC(C)C)cc1 | 3
11 | CCC(=O)Nc1ccc(OCCCNC(C)C)c(Cc2ccccc2)c1 | 0.6
12 | CCCCOc1ccc(OCC(CNC(C)C)OC)cc1 (stereo not given) | 3300
13 | CC(C)=CCC/C(C)=C/CC/C(C)=C/CCOP(=O)(O)C(=O)O | 30000
14 | C=CCc1ccccc1OCC(O)CNC(C)C (stereo not given) [ALPRENOLOL] | 4200

Results, then the compound that gave them:

Row | IC50 [nM] | SMILES
15 | 12 | CC(C)NCCCOc1ccccc1Cc1ccccc1
16 | > 2500 | CC(C)=CCC/C(C)=C/c1ccccc1OCCCN(C)C(C)C
17 | > 2500 | CC(=O)Nc1ccc(OCCCNC(C)C)cc1
18 | 1 | C=CCc1cc(C(=O)CCC)ccc1OCCCNC(C)C
19 | 250 | C=CCc1cc(N)ccc1OCCCNC(C)C
20 | 170 | CC(C)NCCCOc1ccc(-c2ccccc2)cc1
21 | 56 | C=CCc1ccccc1OCCCNC(C)C
22 | 3000 | CC(C)NCC(O)COc1ccc(-c2ccccc2)cc1 (stereo not given)
23 | 1400 | CCOC(=O)c1ccc(OCC(O)CNC(C)C)cc1 (stereo not given)
24 | 8800 | CC(C)NCC(O)COc1ccccc1Cc1ccccc1 (stereo not given)
25 | 5 | C=CCc1cc(NC(=O)CC)ccc1OCCCNC(C)C
